Data taken from ChEMBL document CHEMBL1143425, “Paradoxical growth effect of caspofungin observed on biofilms and planktonic cells of five different Candida species” (2007).
≈ marks a conversion by molar mass, not a printed value. Calls of active or inactive are those of the source.

Columns and labels:
Candida orthopsilosis [1] = assay: Antimicrobial activity against Candida orthopsilosis BR-A39 grown as planktonic cell assessed as paradoxical growth after 48 hrs by XTT reduction assay; format: functional, organism-based
Outline: (§1)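 Planktonic cells were tested by CLSI M27-A2 broth microdilution with caspofungin in water, incubated 48 h. XTT-menadione was added to each well, plates were held 1 h at 35°C in the dark and centrifuged, and supernatant absorbance was read at 490 nm. MIC was defined as 50% decrease in metabolic activity versus drug-free control. PG was defined as ≥20% of control activity at concentrations above MIC.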

Candida parapsilosis [2] = assay: Antimicrobial activity against Candida parapsilosis BR-A26 grown as planktonic cell assessed as concentration producing paradoxical growth after 48 hrs by XTT reduction assay; format: functional
Outline: (§2)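 Planktonic broth microdilution followed CLSI M27-A2, with caspofungin dissolved in water. After 48 h, XTT-menadione was added to each well and plates were incubated 1 h at 35°C in the dark. Cells were pelleted by centrifugation and the supernatant was read at 490 nm. MIC was the lowest concentration giving a 50% drop in metabolic activity versus the drug-free control. PG was ≥20% of drug-free activity above the MIC.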

Candida orthopsilosis [3] = assay: Antimicrobial activity against Candida orthopsilosis BR-A36 grown as biofilm assessed as concentration producing paradoxical growth after 48 hrs by XTT reduction assay; format: functional
Outline: (§3)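 Sabouraud-grown cells were shaken overnight (18 h, 120 rpm, 35°C) in RPMI 1640 with MOPS at pH 7.0, then washed and set at ~1 × 10^7 cells/ml. Attachment lasted 1.5 h at 37°C, and growth ran 24 h before challenge. Caspofungin was added in RPMI at 2–1,024 μg/ml (10 doublings) for 48 h at 35°C with shaking. XTT-menadione was read at 490 nm after 1 h at 35°C in the dark, with blank wells subtracted. MIC was taken as 50% reduction versus drug-free wells, and PG as >50% of control above MIC. Assays were run in duplicate.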

Candida metapsilosis [4] = assay: Antimicrobial activity against Candida metapsilosis BR-A40 grown as biofilm assessed as concentration producing paradoxical growth after 48 hrs by XTT reduction assay; format: functional; outline: as §3
Candida tropicalis [5] = assay: Antimicrobial activity against Candida tropicalis BR-A9 grown as planktonic cell assessed as concentration producing paradoxical growth after 48 hrs by XTT reduction assay; format: functional; outline: as §2
Candida parapsilosis [6] = assay: Antimicrobial activity against Candida parapsilosis 22019 grown as planktonic cell assessed as paradoxical growth after 48 hrs by XTT reduction assay; format: functional; outline: as §2
Candida orthopsilosis [7] = assay: Antimicrobial activity against Candida orthopsilosis BR-A33 grown as biofilm assessed as concentration producing paradoxical growth after 48 hrs by XTT reduction assay; format: functional; outline: as §3
Candida metapsilosis [8] = assay: Antimicrobial activity against Candida metapsilosis BR-A42 grown as planktonic cell after 48 hrs by XTT reduction assay; format: functional; details: Lodderomyces metapsilosis; outline: as §1
Candida albicans [9] = assay: Antimicrobial activity against Candida albicans BR-A2 grown as planktonic cell after 48 hrs by XTT reduction assay; format: functional
Outline: (§4)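 Planktonic broth microdilution followed CLSI M27-A2, with caspofungin dissolved in water. After 48 h, XTT-menadione was added to the wells and plates were kept 1 h at 35°C in the dark. Plates were then centrifuged and supernatant A490 was read. MIC was the lowest concentration giving a 50% decrease in metabolic activity versus drug-free control. Paradoxical growth was defined as ≥20% of control activity above the MIC.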

Candida metapsilosis [10] = assay: Antimicrobial activity against Candida metapsilosis BR-A41 grown as planktonic cell after 48 hrs by XTT reduction assay; format: functional; details: Lodderomyces metapsilosis; outline: as §1
Candida albicans [11] = assay: Antimicrobial activity against Candida albicans BR-A1 grown as planktonic cell after 48 hrs by XTT reduction assay; format: functional; outline: as §4
Candida metapsilosis [12] = assay: Antimicrobial activity against Candida metapsilosis BR-A41 grown as biofilm assessed as concentration producing paradoxical growth after 48 hrs by XTT reduction assay; format: functional; outline: as §3
Candida tropicalis [13] = assay: Antimicrobial activity against Candida tropicalis BR-A8 grown as biofilm after 48 hrs by XTT reduction assay; format: functional
Outline: (§5)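 Isolates were grown on Sabouraud agar (30°C, 24 h), then overnight in RPMI 1640 with MOPS, pH 7.0, at 35°C with shaking. Cells were washed and set to ~1 × 10^7 cells/ml, attached 1.5 h at 37°C, and grown 24 h. Biofilms were then exposed to caspofungin in 10 twofold dilutions (2–1,024 μg/ml) for 48 h at 35°C with shaking. Read-out was XTT-menadione, 1 h, 35°C, dark, A490, cell-free blank subtracted. MIC was the 50% drop in activity versus drug-free control. Tested in duplicate.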

Candida orthopsilosis [14] = assay: Effect on morphology in Candida orthopsilosis grown as planktonic cells assessed as inhibition of hyphae and pseudohyphae at 64 ug/ml after 48 hrs; format: functional, organism-based
Outline: (§6)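 Cells were taken from caspofungin-containing and drug-free wells of the planktonic broth microdilution test after 48 h. They were examined by light microscopy at ×400.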

Candida tropicalis [15] = assay: Antimicrobial activity against Candida tropicalis BR-A9 grown as planktonic cell after 48 hrs by XTT reduction assay; format: functional; outline: as §4
Candida albicans [16] = assay: Antimicrobial activity against Candida albicans BR-A1 grown as planktonic cell assessed as paradoxical growth after 48 hrs by XTT reduction assay; format: functional, organism-based; outline: as §1
Candida metapsilosis [17] = assay: Antimicrobial activity against Candida metapsilosis BR-A40 grown as planktonic cell after 48 hrs by XTT reduction assay; format: functional; details: Lodderomyces metapsilosis; outline: as §1
Candida albicans [18] = assay: Effect on morphology in Candida albicans grown as planktonic cells assessed as rounding and clumping at 16 ug/ml after 48 hrs; format: functional, organism-based; outline: as §6
Candida parapsilosis [19] = assay: Effect on morphology in Candida parapsilosis grown as planktonic cells assessed as rounding and clumping at 16 ug/ml after 48 hrs; format: functional, organism-based
Outline: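 Clinical isolates were tested by CLSI M27-A2 broth microdilution with caspofungin dissolved in sterile water. After 48 h incubation, cells were taken from drug-containing and drug-free control wells. They were examined by light microscopy at ×400 for hyphae or pseudohyphae, rounding or clumping, and enlarged globose cells.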

Candida orthopsilosis [20] = assay: Antimicrobial activity against Candida orthopsilosis BR-A34 grown as biofilm assessed as concentration producing paradoxical growth after 48 hrs by XTT reduction assay; format: functional; outline: as §3
Candida metapsilosis [21] = assay: Effect on morphology in Candida metapsilosis grown as biofilm assessed as rounding and clumping at 16 ug/ml after 48 hrs; format: functional, organism-based
Outline: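 Biofilms formed in RPMI 1640 wells were exposed to caspofungin for 48 h and compared with drug-free control wells. Wells were examined in the plate under an inverted light microscope at ×200 and photographed.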

Candida tropicalis [22] = assay: Antimicrobial activity against Candida tropicalis BR-A20 grown as biofilm assessed as concentration producing paradoxical growth after 48 hrs by XTT reduction assay; format: functional
Outline: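 Clinical isolates were grown overnight (18 h, 35°C, 120 rpm) in RPMI 1640 with MOPS, pH 7.0, then washed and set to ~1 × 10^7 cells/ml. Cells attached for 1.5 h at 37°C, 75 rpm, then biofilms grew 24 h. Caspofungin was given as doubling dilutions of 2–1,024 μg/ml for 48 h at 35°C, 75 rpm. Read-out was XTT-menadione in PBS, 1 h at 35°C in the dark, A490, cell-free blank subtracted. MIC was a 50% drop in activity versus drug-free; PG was >50% of control above MIC. Run in duplicate.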

Candida orthopsilosis [23] = assay: Antimicrobial activity against Candida orthopsilosis BR-A38 grown as biofilm assessed as paradoxical growth after 48 hrs by XTT reduction assay; format: functional, organism-based; outline: as §3
Candida parapsilosis [24] = assay: Antimicrobial activity against Candida parapsilosis 22019 grown as biofilm after 48 hrs by XTT reduction assay; format: functional; details: Lodderomyces parapsilosis, 22019, 48 h; outline: as §5

With `CC[C@H](C)C[C@H](C)CCCCCCCCC(=O)N[C@H]1C[C@@H](O)[C@@H](NCCN)NC(=O)[C@@H]2[C@@H](O)CCN2C(=O)[C@H]([C@H](O)CCN)NC(=O)[C@H]([C@H](O)[C@@H](O)c2ccc(O)cc2)NC(=O)[C@@H]2C[C@@H](O)CN2C(=O)[C@H]([C@@H](C)O)NC1=O` [CASPOFUNGIN] the Activity (Candida orthopsilosis [1]) was “inactive”, the Activity (Candida parapsilosis [2]) was 16 µg/mL and the Activity (Candida orthopsilosis [3]) was 16 µg/mL. For the same compound, the Activity (Candida metapsilosis [4]) was 16 µg/mL, the Activity (Candida tropicalis [5]) was 8 µg/mL and the Activity (Candida parapsilosis [6]) was 8 µg/mL. For the same compound, the Activity (Candida orthopsilosis [7]) was 32 µg/mL, the MIC (Candida metapsilosis [8]) was 1 µg/mL (≈ 0.915 µM) and the MIC (Candida albicans [9]) was 0.5 µg/mL (≈ 0.457 µM). It also gave an MIC (Candida metapsilosis [10]) of 2 µg/mL (≈ 1.83 µM), an MIC (Candida albicans [11]) of 0.5 µg/mL (≈ 0.457 µM) and an Activity (Candida metapsilosis [12]) of 16 µg/mL. The MIC (Candida tropicalis [13]) was 2 µg/mL (≈ 1.83 µM), the Activity (Candida orthopsilosis [14]) was “Active” and the MIC (Candida tropicalis [15]) was 1 µg/mL (≈ 0.915 µM). For the same compound, the Activity (Candida albicans [16]) was “Active”, the MIC (Candida metapsilosis [17]) was 1 µg/mL (≈ 0.915 µM) and the Activity (Candida albicans [18]) was “Active”. For the same compound, the Activity (Candida parapsilosis [19]) was “Active”, the Activity (Candida orthopsilosis [20]) was 32 µg/mL and the Activity (Candida metapsilosis [21]) was “Active”. The Activity (Candida tropicalis [22]) was 8 µg/mL, the Activity (Candida orthopsilosis [23]) was “Active” and the MIC (Candida parapsilosis [24]) was 2 µg/mL (≈ 1.83 µM).
